{"source": "ChEMBL document CHEMBL1140264", "about": "“Sulfur-substituted alpha-alkyl phenethylamines as selective and reversible MAO-A inhibitors: biological activities, CoMFA analysis, and active site modeling” (J Med Chem, 2005)", "key": {"[1]": {"target": "T1, Amine oxidase [flavin-containing] A (Rattus norvegicus, UniProt P21396)", "T1 sequence (P21396 whole entry)": "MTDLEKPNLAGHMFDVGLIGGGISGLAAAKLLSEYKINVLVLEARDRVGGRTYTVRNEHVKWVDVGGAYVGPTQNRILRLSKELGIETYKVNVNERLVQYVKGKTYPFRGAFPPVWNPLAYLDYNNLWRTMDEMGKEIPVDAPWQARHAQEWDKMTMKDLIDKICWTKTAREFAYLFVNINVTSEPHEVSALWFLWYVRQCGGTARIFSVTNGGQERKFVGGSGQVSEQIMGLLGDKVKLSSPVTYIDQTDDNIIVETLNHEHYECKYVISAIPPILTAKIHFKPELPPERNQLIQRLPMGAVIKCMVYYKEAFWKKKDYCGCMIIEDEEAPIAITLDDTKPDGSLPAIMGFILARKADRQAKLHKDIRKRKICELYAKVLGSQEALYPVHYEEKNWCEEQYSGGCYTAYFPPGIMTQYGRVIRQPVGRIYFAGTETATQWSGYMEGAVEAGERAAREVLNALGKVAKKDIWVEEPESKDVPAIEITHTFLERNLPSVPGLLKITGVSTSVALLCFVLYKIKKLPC", "assay": "Inhibitory concentration against monoamine oxidase A in rat brain mitochondrial suspension", "assay_type": "tissue-based", "summary_of_the_method": "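Crude brain mitochondrial suspension from male Sprague-Dawley rats (180-220 g). MAO-A substrate 5-HT 100 µM; substrate and deaminated metabolite measured by HPLC with electrochemical detection. Inhibition relative to enzyme treated identically without inhibitor. IC50 from % inhibition vs -log[I] curves, 5-8 concentrations each in triplicate; mean ± SD of at least two independent experiments.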"}, "[2]": {"target": "T1, Amine oxidase [flavin-containing] A", "assay": "Percent inhibition of rat brain monoamine oxidase A in mitochondrial suspension after 10 minutes pre-incubation and washing at 10e-7 M", "summary_of_the_method": "(§1)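 Crude rat brain mitochondrial suspension preincubated 10 min with inhibitor, then washed three times by centrifugation and resuspension. MAO-A activity measured before and after washing by HPLC-ED with 5-HT (100 µM) as selective substrate, against control preparations. Mean ± SD of triplicate determinations.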"}, "[3]": {"target": "T1, Amine oxidase [flavin-containing] A", "assay": "Percent inhibition of rat brain monoamine oxidase A in mitochondrial suspension after 10 minutes pre-incubation before washing at 10e-7 M", "summary_of_the_method": "as §1"}, "[4]": {"target": "T1, Amine oxidase [flavin-containing] A", "assay": "Percent inhibition of rat brain monoamine oxidase A in mitochondrial suspension with 30 minutes pre-incubation at 10e-7 M", "details": "0.5 h"}, "[5]": {"target": "T1, Amine oxidase [flavin-containing] A", "assay": "Percent inhibition of rat brain monoamine oxidase A in mitochondrial suspension without pre-incubation at 10e-7 M"}}, "note": "pIC50: −log10 of the molar value."}
{"smiles": "COc1cc(SC(C)C)c(OC)cc1CC(C)N", "note": "(configuration not stated)", "values": [{"measurement": "pIC50", "setting": "[1]", "value": 4.56}]}
{"smiles": "CCOc1ccc(CC(C)N)cc1", "note": "(configuration not stated)", "values": [{"measurement": "pIC50", "setting": "[1]", "value": 6.70}]}
{"smiles": "CCCSc1cc(OC)c(CC(C)NC)cc1OC", "note": "(configuration not stated)", "values": [{"measurement": "pIC50", "setting": "[1]", "value": 6.52}]}
{"smiles": "COc1cc(SC)cc(OC)c1CC(C)N", "note": "(configuration not stated)", "values": [{"measurement": "pIC50", "setting": "[1]", "value": 6.52}]}
{"smiles": "CCC(Cc1cc(OC)c(SC)cc1OC)NC", "note": "(configuration not stated)", "values": [{"measurement": "pIC50", "setting": "[1]", "value": 4.81}]}
{"smiles": "COc1cc(Cl)c(CC(C)N)c(OC)c1", "note": "(configuration not stated)", "values": [{"measurement": "pIC50", "setting": "[1]", "value": 7.15}, {"measurement": "Inhibition", "setting": "[2]", "value": 0, "unit": "%"}, {"measurement": "Inhibition", "setting": "[3]", "value": 58, "unit": "%"}]}
{"smiles": "CCSc1cc(OC)c(CC(C)NC)cc1OC", "note": "(configuration not stated)", "values": [{"measurement": "pIC50", "setting": "[1]", "value": 5.85}]}
{"smiles": "CCCSc1cc(OC)c(CC(N)CC)cc1OC", "note": "(configuration not stated)", "values": [{"measurement": "pIC50", "setting": "[1]", "value": 5.12}]}
{"smiles": "CCSc1cc(OC)c(CC(C)N)c(OC)c1", "note": "(configuration not stated)", "values": [{"measurement": "pIC50", "setting": "[1]", "value": 7.10}, {"measurement": "Inhibition", "setting": "[2]", "value": 0, "unit": "%"}, {"measurement": "Inhibition", "setting": "[4]", "value": 33, "unit": "%"}, {"measurement": "Inhibition", "setting": "[3]", "value": 40, "unit": "%"}, {"measurement": "Inhibition", "setting": "[5]", "value": 23.7, "unit": "%"}]}
{"smiles": "CNC(C)Cc1cc(OC)c(SC)cc1OC", "note": "(configuration not stated)", "values": [{"measurement": "pIC50", "setting": "[1]", "value": 5.74}]}
{"smiles": "CC(C)CSc1ccc(CC(C)N)cc1", "note": "(configuration not stated)", "values": [{"measurement": "pIC50", "setting": "[1]", "value": 6.40}]}
{"smiles": "CCCCSc1cc(OC)c(CC(C)N)cc1OC", "note": "(configuration not stated)", "values": [{"measurement": "pIC50", "setting": "[1]", "value": 5.54}]}
{"smiles": "CCC(N)Cc1cc(OC)c(SC)cc1OC", "note": "(configuration not stated)", "values": [{"measurement": "pIC50", "setting": "[1]", "value": 4.51}]}
{"smiles": "CCSc1cc(OC)c(CC(CC)NC)cc1OC", "note": "(configuration not stated)", "values": [{"measurement": "pIC50", "setting": "[1]", "value": 5.35}]}
{"smiles": "CCCCCSc1cc(OC)c(CC(C)N)cc1OC", "note": "(configuration not stated)", "values": [{"measurement": "pIC50", "setting": "[1]", "value": 4.84}]}
{"smiles": "CCCSc1cc(OC)c(CC(CC)NC)cc1OC", "note": "(configuration not stated)", "values": [{"measurement": "pIC50", "setting": "[1]", "value": 5.85}]}
{"smiles": "COc1cc(SCCc2ccccc2)c(OC)cc1CC(C)N", "note": "(configuration not stated)", "values": [{"measurement": "pIC50", "setting": "[1]", "value": "< 4.00"}]}
{"smiles": "CCSc1ccc(CC(C)N)cc1", "note": "(configuration not stated)", "values": [{"measurement": "pIC50", "setting": "[1]", "value": 7.00}]}
{"smiles": "COc1ccc(CC(C)N)cc1OC", "note": "(configuration not stated)", "values": [{"measurement": "pIC50", "setting": "[1]", "value": 4.70}]}
{"smiles": "COc1ccc(CC(C)N)c(OC)c1", "note": "(configuration not stated)", "values": [{"measurement": "pIC50", "setting": "[1]", "value": 6.22}]}
{"smiles": "COc1cc(Br)c(CC(C)N)cc1OC", "note": "(configuration not stated)", "values": [{"measurement": "pIC50", "setting": "[1]", "value": 5.03}]}
{"smiles": "COc1cc(OC)c(CC(C)N)cc1Br", "note": "(configuration not stated)", "values": [{"measurement": "pIC50", "setting": "[1]", "value": 4.89}]}
{"smiles": "CCSc1cc(OC)c(CC(C)N)cc1OC", "note": "(configuration not stated)", "values": [{"measurement": "pIC50", "setting": "[1]", "value": 5.42}]}
{"smiles": "COc1cc(OC)c(CC(C)N)c(OC)c1", "note": "(configuration not stated)", "values": [{"measurement": "pIC50", "setting": "[1]", "value": 6.40}]}
{"smiles": "CCCSc1cc(OC)c(CC(C)N)cc1OC", "note": "(configuration not stated)", "values": [{"measurement": "pIC50", "setting": "[1]", "value": 5.62}, {"measurement": "Inhibition", "setting": "[2]", "value": 0, "unit": "%"}, {"measurement": "Inhibition", "setting": "[4]", "value": 20, "unit": "%"}, {"measurement": "Inhibition", "setting": "[3]", "value": 20, "unit": "%"}, {"measurement": "Inhibition", "setting": "[5]", "value": 15.7, "unit": "%"}]}
{"smiles": "CC(N)Cc1ccc(Cl)cc1", "note": "(configuration not stated)", "values": [{"measurement": "pIC50", "setting": "[1]", "value": 5.40}]}
{"smiles": "CCSc1cc(OC)c(CC(N)CC)cc1OC", "note": "(configuration not stated)", "values": [{"measurement": "pIC50", "setting": "[1]", "value": 4.93}]}
{"smiles": "COc1cc(SC)c(OC)cc1CC(C)N", "note": "(configuration not stated)", "values": [{"measurement": "pIC50", "setting": "[1]", "value": 5.28}]}
{"smiles": "COc1cc(CC(C)N)c(OC)cc1I", "note": "(configuration not stated)", "values": [{"measurement": "pIC50", "setting": "[1]", "value": 4.36}]}
{"smiles": "COc1cc(C(F)(F)F)c(OC)cc1CC(C)N", "note": "(configuration not stated)", "values": [{"measurement": "pIC50", "setting": "[1]", "value": "< 4.00"}]}
{"smiles": "COc1cc(CC(C)N)c(OC)cc1N", "note": "(configuration not stated)", "values": [{"measurement": "pIC50", "setting": "[1]", "value": "< 4.00"}]}
{"smiles": "COc1cc([N+](=O)[O-])c(OC)cc1CC(C)N", "note": "(configuration not stated)", "values": [{"measurement": "pIC50", "setting": "[1]", "value": "< 4.00"}]}
{"smiles": "COc1ccc(OC)c(CC(C)N)c1", "note": "(configuration not stated)", "values": [{"measurement": "pIC50", "setting": "[1]", "value": "< 4.00"}]}
{"smiles": "CSc1ccc(CC(C)N)cc1", "note": "(configuration not stated) [4-METHYLTHIOAMPHETAMINE]", "values": [{"measurement": "pIC50", "setting": "[1]", "value": 6.70}]}
{"smiles": "COc1cc(CC(C)N)c(OC)cc1Br", "note": "(configuration not stated) [BROLAMFETAMINE]", "values": [{"measurement": "pIC50", "setting": "[1]", "value": 4.00}]}
{"smiles": "COc1cc(CC(C)N)c(OC)cc1C", "note": "(configuration not stated) [DOM]", "values": [{"measurement": "pIC50", "setting": "[1]", "value": 4.62}]}
{"smiles": "COc1ccc(CC(C)N)cc1", "note": "(configuration not stated) [PARA-METHOXYAMPHETAMINE]", "values": [{"measurement": "pIC50", "setting": "[1]", "value": 6.52}]}
